ChEMBL document CHEMBL4680077, “Differentiation of skeletal osteogenic progenitor cells to osteoblasts with 3,4-diarylbenzopyran based amide derivatives: Novel osteogenic agents” (Eur J Med Chem, 2016)
Active and inactive are the calls of the source. The calls are words filed in the database; no cut-off is given here.

Key:
[1] = Acute toxicity in Swiss albino mouse assessed as absolute kidney weight at 1000 mg/kg, po measured after 7 days (reference value: 0.29 +/- 0.02 g); assay type: organism-based; conditions: in vivo, 168 h, time 7 day
[2] = Acute toxicity in Swiss albino mouse assessed as SGOT level at 1000 mg/kg, po measured after 7 days (reference value: 31.99 +/- 3.37 U/L); assay type: organism-based; conditions: in vivo, 168 h, time 7 day
[3] = Acute toxicity in Swiss albino mouse assessed as absolute heart weight at 1000 mg/kg, po measured after 7 days (reference value: 0.12 g); assay type: organism-based; conditions: in vivo, 168 h, time 7 day
[4] = Acute toxicity in Swiss albino mouse assessed as observational changes at 5 to 1000 mg/kg, po measured after 7 days; assay type: organism-based; conditions: in vivo, 168 h, dose 5-1000 mg/kg, time 7 day
Summary of the method: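 Acute oral toxicity per OECD guidelines 420, 423 and 425. Swiss albino mice received a single oral dose at 5, 50, 300 or 1000 mg kg1 body weight, with vehicle controls. Animals were watched for morbidity, mortality and observational changes over 7 days. Tail-vein blood was then taken for hematology and serum biochemistry. Organs were inspected at sacrifice. n = 6 per group.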

Mus musculus [5] = experiment: In vivo osteogenic activity in ovariectomized BALB/c mouse assessed as decrease in serum CTx at 1 to 10 mg/kg, po via gavage administered for 30 days; assay type: functional, organism-based; conditions: dose 1-10 mg/kg, time 30.0 day
Summary of the method: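 Eight-week-old female balb/c mice were ovariectomized and dosed once daily by oral gavage at 1 or 10 mg kg-1 in vehicle (gum acacia in water) for 30 days; sham and Ovx vehicle groups served as controls. Serum CTx and osteocalcin were assayed in duplicate. n = 10 per group; mean ± SEM.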

Mus musculus [6] = experiment: In vivo osteogenic activity in ovariectomized BALB/c mouse assessed as increase in bone stiffness at 1 to 10 mg/kg, po via gavage administered for 1 month by TKC Muromachi bone strength testing method; assay type: functional, organism-based; conditions: dose 1-10 mg/kg, time 1.0 months
Summary of the method: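 Ovariectomized balb/c mice were gavaged with 1 or 10 mg kg-1 daily for one month. Bones were then tested on a bone strength tester for energy, stiffness and force to break. Mean ± SEM compared with the Ovx vehicle group.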

[7] = AUC (0 to 24 hrs) in Sprague-Dawley rat at 1 mg/kg, iv measured upto 24 hrs by LC-MS/MS analysis; assay type: ADME, organism-based; design: route intravenous, dose 1 mg/kg, time <=24; conditions: in vivo
Summary of the method: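 Female Sprague-Dawley rats (n = 4 per route), fasted overnight (12-14 h); 1 mg/kg orally in 0.25% CMC suspension, or an i.v. tail-vein bolus in DMSO-PEG400-ethanol-water (4:3:1:2). Retro-orbital blood was taken up to 24 h, and plasma was extracted with n-hexane (halofantrine IS). LC-MS/MS linear range 0.5-200 ng/mL. AUC0-24 was calculated by the linear trapezoidal rule, non-compartmental; mean ± S.D.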

[8] = Acute toxicity in Swiss albino mouse assessed as albumin level at 1000 mg/kg, po measured after 7 days (reference value: 3.24 +/- 0.30 g/dL); assay type: organism-based; conditions: in vivo, 168 h, time 7 day
[9] = Acute toxicity in Swiss albino mouse assessed as relative liver weight at 50 mg/kg, po measured after 7 days (reference value: 6.81 +/- 2.14 %); assay type: organism-based; conditions: in vivo, 168 h, time 7 day
[10] = Toxicity in ovariectomized BALB/c mouse assessed as uterine estrogenicity by measuring uterine weights at 1 to 10 mg/kg, po administered for 30 days and measured on day 30; assay type: organism-based; conditions: in vivo, 720 h, dose 1-10 mg/kg, time 30 day
Summary of the method: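 Six-to-eight-week-old balb/c mice (n = 10) were ovariectomized and dosed orally for 30 consecutive days: test agent at 1 or 10 mg kg-1 day-1, or 17β-E2 at 0.01 mg kg-1 day-1. Uterine weights were recorded and compared with the Ovx vehicle group; mean ± SEM.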

Calvarial osteoblast [11] = experiment: Induction of osteoblast differentiation in mouse calvarial osteoblast assessed as increase in collagen type 1 mRNA expression at 1 pM incubated for 24 and 48 hrs by qPCR analysis; assay type: functional, cell-based
Summary of the method: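 Calvarial osteoblasts were treated at 1 pM for 24 and 48 h. Total RNA was extracted with TRIzol, and cDNA was made from 2 µg RNA. qPCR ran 40 cycles for BMP-2, RUNX-2, OCN and collagen type 1, with normalization to GAPDH. Mean ± SEM of three independent experiments.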

[12] = Acute toxicity in Swiss albino mouse assessed as body weight at 1000 mg/kg, po observed on day 1 (reference value: 20.38 +/- 0.24 g); assay type: organism-based; conditions: in vivo, 24 h, time 1 day
[13] = Acute toxicity in Swiss albino mouse assessed as serum protein level at 50 mg/kg, po measured after 7 days (reference value: 0.66 +/- 0.01 mg/ml); assay type: organism-based; conditions: in vivo, 168 h, time 7 day
Calvarial osteoblast [14] = experiment: Induction of osteoblast differentiation in mouse calvarial osteoblast assessed as increase in ERbeta expression at 1 pM incubated for 48 hrs by Western blot analysis; assay type: functional, cell-based
Summary of the method: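 Calvarial osteoblasts at 60–70% confluence were treated ± compound for 48 h, with 100 pM E2 as positive control. Lysates (30 µg protein) were resolved on 10% SDS-PAGE, transferred to PVDF and probed for ER-α and ER-β with HRP secondaries and ECL detection. Bands were quantified by densitometry normalized to β-actin.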

[15] = Oral bioavailability in Sprague-Dawley rat at 1 mg/kg measured upto 24 hrs by LC-MS/MS analysis; assay type: ADME, organism-based; conditions: in vivo
Summary of the method: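 Oral (1 mg kg-1, 0.25% CMC) and i.v. (1 mg kg-1 bolus) groups of female SD rats, n = 4 each, sampled to 24 h and assayed by plasma LC-MS/MS. AUC0-∞ = AUC0-t + Clast/kel. %F = (AUC oral × dose i.v.)/(AUC i.v. × dose oral) × 100.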

[16] = Acute toxicity in Swiss albino mouse assessed as absolute uterus weight at 50 mg/kg, po measured after 7 days (reference value: 0.27+/- 0.07 g); assay type: organism-based; conditions: in vivo, 168 h, time 7 day
[17] = Acute toxicity in Swiss albino mouse assessed as monocyte count at 300 mg/kg, po measured after 7 days (reference value: 12.58 +/- 2.86 %); assay type: organism-based; conditions: in vivo, 168 h, time 7 day
[18] = Acute toxicity in Swiss albino mouse assessed as lymphocyte count at 300 mg/kg, po measured after 7 days (reference value: 37.97 +/- 1.80 %); assay type: organism-based; conditions: in vivo, 168 h, time 7 day
[19] = Acute toxicity in Swiss albino mouse assessed as absolute lung weight at 300 mg/kg, po measured after 7 days (reference value: 0.16 +/- 0.01 g); assay type: organism-based; conditions: in vivo, 168 h, time 7 day
[20] = Half life in Sprague-Dawley rat at 1 mg/kg, iv measured upto 24 hrs by LC-MS/MS analysis; assay type: ADME, organism-based; conditions: in vivo
[21] = Acute toxicity in Swiss albino mouse assessed as reduced GSH level at 50 mg/kg, po measured after 7 days (reference value: 18.20 +/- 1.56 ug/mg of protein); assay type: organism-based; conditions: in vivo, 168 h, time 7 day
[22] = Clearance in Sprague-Dawley rat at 1 mg/kg, iv measured upto 24 hrs by LC-MS/MS analysis; assay type: ADME, organism-based; conditions: in vivo
Calvarial osteoblast [23] = experiment: Induction of osteoblast differentiation in mouse calvarial osteoblast assessed as increase in ALP activity using PNPP as substrate at 0.000001 to 1 uM incubated activity for 48 hrs by spectrophotometric analysis relative to control; assay type: functional, cell-based; conditions: dose lower 1e-06 µM, dose upper 1.0 µM

CCCCN(C)C(=O)CCCCOc1ccc([C@H]2c3ccc(OC)cc3OC(C)(C)[C@@H]2c2ccccc2)cc1
Activity [1]: 0.29 g | Activity [2]: 38.6 U/L | Activity [3]: 0.12 g | Activity [4]: Non-Toxic | Activity (Mus musculus [5]): Active | Activity (Mus musculus [6]): Active | AUC(0-t) [7]: 852 ng·h/mL | Activity [8]: 3.98 g/dL | Activity [9]: 5.17% | Activity [10]: Non-Toxic | Activity (Calvarial osteoblast [11]): Active | Activity [12]: 18.42 g | Activity [13]: 0.74 mg/mL | Activity (Calvarial osteoblast [14]): Active | bioavailability [15]: 13.2% | Activity [16]: 0.24 g | Activity [17]: 8.99% | Activity [18]: 42.9% | Activity [19]: 0.17 g | half-life [20]: 3.52 h | Activity [21]: 15 µg/mg | clearance [22]: 18.4 mL/min/kg | Activity (Calvarial osteoblast [23]): Active
